Each block holds one compound with its values, some of them ahead of it. Activity calls are given as the source filed them. No cut-off for these calls is given here.
Key:
Histamine H3 receptor [1] = target: Histamine H3 receptor (Rattus norvegicus, UniProt Q9QYN8); experiment: Displacement of [3H]-(R)-alpha-methylhistamine from rat H3 receptor expressed in HEK293T cells after 120 mins by scintillation counting; type: cell-based, HEK-293T
Histamine H3 receptor [2] = target: T1, Histamine H3 receptor (Homo sapiens, UniProt Q9Y5N1); experiment: Displacement of [3H]-(R)-alpha-methylhistamine from human H3 receptor expressed in HEK293T cells after 120 mins by scintillation counting; type: cell-based, HEK-293T
Histamine H2 receptor = Histamine H2 receptor (Homo sapiens, UniProt P25021); experiment: Binding affinity to H2 receptor
[3] = target: 5-hydroxytryptamine receptor 2B (Homo sapiens, UniProt P41595); experiment: Binding affinity to 5-HT2B receptor
Chain of 5-hydroxytryptamine receptor 2B (P41595 whole entry): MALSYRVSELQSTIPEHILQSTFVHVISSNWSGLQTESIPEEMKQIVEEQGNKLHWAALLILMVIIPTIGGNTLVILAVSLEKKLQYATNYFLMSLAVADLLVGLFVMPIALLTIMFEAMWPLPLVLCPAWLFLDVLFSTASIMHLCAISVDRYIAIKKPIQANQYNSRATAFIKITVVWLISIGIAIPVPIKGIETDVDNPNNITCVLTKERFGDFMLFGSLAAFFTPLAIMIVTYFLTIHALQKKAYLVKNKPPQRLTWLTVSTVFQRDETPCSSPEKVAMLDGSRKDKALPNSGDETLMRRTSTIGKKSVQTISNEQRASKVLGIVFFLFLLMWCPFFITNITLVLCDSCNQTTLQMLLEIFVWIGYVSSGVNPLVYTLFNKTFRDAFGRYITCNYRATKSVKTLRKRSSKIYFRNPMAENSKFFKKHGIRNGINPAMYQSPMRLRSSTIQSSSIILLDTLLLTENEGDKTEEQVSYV

D(2) dopamine receptor = D(2) dopamine receptor (Homo sapiens, UniProt P14416); experiment: Binding affinity to D2 receptor
[4] = target: T2, Alpha-2A adrenergic receptor (Homo sapiens, UniProt P08913); experiment: Binding affinity to alpha-2A receptor
T2 sequence (P08913 whole entry): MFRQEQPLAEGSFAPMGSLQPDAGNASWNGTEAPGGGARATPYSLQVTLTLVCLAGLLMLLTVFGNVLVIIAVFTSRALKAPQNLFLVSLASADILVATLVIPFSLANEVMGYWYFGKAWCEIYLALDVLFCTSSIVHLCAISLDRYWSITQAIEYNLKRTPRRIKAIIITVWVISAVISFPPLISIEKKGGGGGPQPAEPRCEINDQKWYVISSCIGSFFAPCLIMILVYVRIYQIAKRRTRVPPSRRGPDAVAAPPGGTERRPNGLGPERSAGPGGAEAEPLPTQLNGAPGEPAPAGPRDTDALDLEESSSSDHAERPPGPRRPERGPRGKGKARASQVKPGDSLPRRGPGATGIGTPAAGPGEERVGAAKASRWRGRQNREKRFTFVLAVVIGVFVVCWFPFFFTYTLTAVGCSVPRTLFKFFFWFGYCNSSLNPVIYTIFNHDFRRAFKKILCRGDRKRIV

[5] = target: 5-hydroxytryptamine receptor 6 (Homo sapiens, UniProt P50406); experiment: Binding affinity to 5-HT6 receptor
[6] = target: T3, 5-hydroxytryptamine receptor 1A (Homo sapiens, UniProt P08908); experiment: Binding affinity to 5-HT1A receptor
T3 sequence (P08908 whole entry): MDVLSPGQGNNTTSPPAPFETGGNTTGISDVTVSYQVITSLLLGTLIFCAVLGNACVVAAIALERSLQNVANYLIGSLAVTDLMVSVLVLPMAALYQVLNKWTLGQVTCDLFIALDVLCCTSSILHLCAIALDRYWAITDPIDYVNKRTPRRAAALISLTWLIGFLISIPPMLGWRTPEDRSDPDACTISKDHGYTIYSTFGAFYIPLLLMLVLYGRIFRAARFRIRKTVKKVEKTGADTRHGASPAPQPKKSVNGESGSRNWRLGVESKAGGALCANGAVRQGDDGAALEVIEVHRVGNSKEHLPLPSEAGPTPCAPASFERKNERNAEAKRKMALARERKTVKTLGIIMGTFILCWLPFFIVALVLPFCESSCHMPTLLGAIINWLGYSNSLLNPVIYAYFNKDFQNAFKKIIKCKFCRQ

Histamine H1 receptor = Histamine H1 receptor (Homo sapiens, UniProt P35367); experiment: Binding affinity to H1 receptor
Chain of Histamine H1 receptor (P35367 whole entry): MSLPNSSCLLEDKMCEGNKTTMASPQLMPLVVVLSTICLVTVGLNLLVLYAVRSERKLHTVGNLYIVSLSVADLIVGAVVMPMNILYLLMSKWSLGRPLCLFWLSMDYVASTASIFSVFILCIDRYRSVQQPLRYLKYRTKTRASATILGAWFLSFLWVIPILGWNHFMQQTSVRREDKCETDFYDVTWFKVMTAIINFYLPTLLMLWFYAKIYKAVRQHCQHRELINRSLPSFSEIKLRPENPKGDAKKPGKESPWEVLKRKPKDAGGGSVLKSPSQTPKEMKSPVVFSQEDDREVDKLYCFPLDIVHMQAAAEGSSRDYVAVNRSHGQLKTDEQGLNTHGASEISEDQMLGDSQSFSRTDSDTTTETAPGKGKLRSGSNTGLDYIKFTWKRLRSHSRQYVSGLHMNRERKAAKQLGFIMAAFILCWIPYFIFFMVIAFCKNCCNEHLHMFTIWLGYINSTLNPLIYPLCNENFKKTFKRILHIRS

[7] = target: Sodium-dependent dopamine transporter (Homo sapiens, UniProt Q01959); experiment: Binding affinity to DAT
Chain of Sodium-dependent dopamine transporter (Q01959 whole entry): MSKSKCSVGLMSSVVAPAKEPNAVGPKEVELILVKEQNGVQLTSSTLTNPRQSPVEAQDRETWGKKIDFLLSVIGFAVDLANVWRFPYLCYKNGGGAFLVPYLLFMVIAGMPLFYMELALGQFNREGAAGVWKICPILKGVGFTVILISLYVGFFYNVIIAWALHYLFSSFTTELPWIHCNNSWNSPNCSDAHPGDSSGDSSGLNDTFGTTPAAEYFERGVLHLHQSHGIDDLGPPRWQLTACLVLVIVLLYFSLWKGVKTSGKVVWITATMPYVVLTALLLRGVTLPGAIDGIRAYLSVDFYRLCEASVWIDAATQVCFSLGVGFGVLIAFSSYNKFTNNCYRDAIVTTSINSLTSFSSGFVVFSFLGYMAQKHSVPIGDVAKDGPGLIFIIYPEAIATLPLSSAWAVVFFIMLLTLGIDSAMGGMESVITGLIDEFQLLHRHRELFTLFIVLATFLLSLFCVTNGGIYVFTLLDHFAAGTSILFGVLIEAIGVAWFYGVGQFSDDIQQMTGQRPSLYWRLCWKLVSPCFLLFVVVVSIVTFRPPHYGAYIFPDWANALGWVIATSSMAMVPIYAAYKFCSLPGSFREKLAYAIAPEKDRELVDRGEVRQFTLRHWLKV

[8] = target: Sodium-dependent serotonin transporter (Homo sapiens, UniProt P31645); experiment: Binding affinity to 5-HT transporter
Chain of Sodium-dependent serotonin transporter (P31645 whole entry): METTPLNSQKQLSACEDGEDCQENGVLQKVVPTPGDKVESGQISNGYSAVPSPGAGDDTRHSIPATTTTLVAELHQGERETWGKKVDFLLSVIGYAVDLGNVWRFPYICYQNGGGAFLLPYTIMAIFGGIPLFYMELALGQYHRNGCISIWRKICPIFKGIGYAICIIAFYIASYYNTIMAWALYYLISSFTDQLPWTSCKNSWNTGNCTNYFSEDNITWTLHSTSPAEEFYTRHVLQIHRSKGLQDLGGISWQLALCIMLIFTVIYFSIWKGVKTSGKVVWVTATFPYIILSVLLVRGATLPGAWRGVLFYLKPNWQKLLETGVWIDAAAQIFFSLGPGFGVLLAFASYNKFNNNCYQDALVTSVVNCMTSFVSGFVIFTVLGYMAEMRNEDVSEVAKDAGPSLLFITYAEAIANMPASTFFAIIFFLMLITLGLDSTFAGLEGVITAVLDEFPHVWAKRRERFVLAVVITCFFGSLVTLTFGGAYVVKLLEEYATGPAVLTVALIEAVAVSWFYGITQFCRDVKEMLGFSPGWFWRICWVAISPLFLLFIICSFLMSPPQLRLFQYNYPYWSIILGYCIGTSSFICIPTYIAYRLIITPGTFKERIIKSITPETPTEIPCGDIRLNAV

[9] = target: Voltage-gated inwardly rectifying potassium channel KCNH2 (Homo sapiens, UniProt Q12809); experiment: Inhibition of human ERG by IonWorks assay
Chain of Voltage-gated inwardly rectifying potassium channel KCNH2 (Q12809 whole entry): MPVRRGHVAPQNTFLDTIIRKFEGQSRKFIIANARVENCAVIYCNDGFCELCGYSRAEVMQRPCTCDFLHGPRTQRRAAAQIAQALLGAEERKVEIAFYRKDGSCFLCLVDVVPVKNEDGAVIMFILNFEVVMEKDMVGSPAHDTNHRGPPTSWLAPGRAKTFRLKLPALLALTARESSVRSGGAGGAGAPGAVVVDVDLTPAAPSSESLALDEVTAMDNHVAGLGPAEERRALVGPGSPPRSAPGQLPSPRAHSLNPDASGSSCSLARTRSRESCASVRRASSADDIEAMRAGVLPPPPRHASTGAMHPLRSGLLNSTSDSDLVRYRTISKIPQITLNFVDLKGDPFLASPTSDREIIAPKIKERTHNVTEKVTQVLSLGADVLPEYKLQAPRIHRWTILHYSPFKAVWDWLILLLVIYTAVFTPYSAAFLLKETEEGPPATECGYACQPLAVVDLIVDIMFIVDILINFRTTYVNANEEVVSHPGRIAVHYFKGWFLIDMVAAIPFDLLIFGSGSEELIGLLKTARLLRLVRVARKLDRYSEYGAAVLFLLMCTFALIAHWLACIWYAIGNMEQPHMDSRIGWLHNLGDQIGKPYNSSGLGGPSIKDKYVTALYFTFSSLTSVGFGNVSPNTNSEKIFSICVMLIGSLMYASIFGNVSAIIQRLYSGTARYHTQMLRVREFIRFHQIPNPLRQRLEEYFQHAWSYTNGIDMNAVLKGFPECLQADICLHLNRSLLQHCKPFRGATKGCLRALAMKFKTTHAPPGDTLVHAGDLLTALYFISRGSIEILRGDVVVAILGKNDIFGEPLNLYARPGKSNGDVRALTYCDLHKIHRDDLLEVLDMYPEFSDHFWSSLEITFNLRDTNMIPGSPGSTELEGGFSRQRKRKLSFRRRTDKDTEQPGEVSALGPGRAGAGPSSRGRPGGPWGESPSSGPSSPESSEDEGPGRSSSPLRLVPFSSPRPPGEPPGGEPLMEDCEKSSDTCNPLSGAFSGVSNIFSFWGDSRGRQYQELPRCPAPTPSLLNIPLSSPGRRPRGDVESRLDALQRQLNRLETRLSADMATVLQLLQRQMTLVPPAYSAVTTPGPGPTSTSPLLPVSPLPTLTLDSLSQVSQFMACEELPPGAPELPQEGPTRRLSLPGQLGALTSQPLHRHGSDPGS

hERG (KCNH2) = hERG (KCNH2) (Homo sapiens, UniProt Q12809); experiment: Inhibition of human ERG at 10 uM by IonWorks assay
Chain of hERG (KCNH2) (Q12809 whole entry): as above

Rattus norvegicus = experiment: Inhibition of (R)-alpha-methylhistamine-induced water consumption in rat dispogenia model at 3 to 10 mg/kg, ip administered 30 mins prior (R)-alpha-methylhistamine challenge measured over 1 hr; type: functional, organism-based
Procedure, shortened: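 Rat dipsogenia model: test article was given ip at 3 or 10 mg/kg 30 min before the H3 agonist (R)-α-methylhistamine. Water consumed during the 1 h after agonist dosing was recorded and compared with vehicle and agonist-alone groups (p < 0.05).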

Histamine H3 receptor [10] = target: T1, Histamine H3 receptor; experiment: Inverse agonist activity at human H3 receptor expressed in HEK293T cells assessed as inhibition of {35S]GTPgamma binding; type: cell-based; conditions: HEK-293T
Procedure, shortened: (§1)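 Basal [35S]GTPγS binding was measured in membranes from HEK cells expressing human H3 receptor, across a range of concentrations. EC50 and maximal inhibition relative to basal binding were derived.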

Histamine H3 receptor [11] = target: T1, Histamine H3 receptor; experiment: Inverse agonist activity at human H3 receptor expressed in HEK293T cells assessed as inhibition of {35S]GTPgamma binding relative to basal level; type: cell-based; conditions: HEK-293T, concentration not given here; procedure, shortened: as §1

Chain of Histamine H3 receptor (Rattus norvegicus, UniProt Q9QYN8) (Q9QYN8 whole entry): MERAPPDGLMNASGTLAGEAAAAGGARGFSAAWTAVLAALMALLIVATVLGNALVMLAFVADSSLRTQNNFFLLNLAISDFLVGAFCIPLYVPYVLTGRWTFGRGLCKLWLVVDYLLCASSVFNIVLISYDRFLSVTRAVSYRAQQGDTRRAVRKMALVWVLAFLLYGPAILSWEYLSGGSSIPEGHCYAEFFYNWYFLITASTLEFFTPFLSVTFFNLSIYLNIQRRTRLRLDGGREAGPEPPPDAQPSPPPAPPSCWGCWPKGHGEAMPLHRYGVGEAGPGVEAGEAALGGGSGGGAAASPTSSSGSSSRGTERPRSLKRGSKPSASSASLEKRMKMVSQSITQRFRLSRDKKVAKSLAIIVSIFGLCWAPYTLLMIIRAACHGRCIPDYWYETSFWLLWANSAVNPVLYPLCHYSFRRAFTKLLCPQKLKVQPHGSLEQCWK

SMILES: O=C1c2ccc(-c3cc(F)cc(F)c3)cc2CCN1CCN1CCCC1
Ki (Histamine H3 receptor [1]): 146 nM
Ki (Histamine H3 receptor [2]): 9 nM

SMILES: O=C1c2ccc(-c3ccc(F)cc3F)cc2CCN1CCN1CCCC1
Ki (Histamine H3 receptor [1]): 153 nM
Ki (Histamine H3 receptor [2]): 8.1 nM

SMILES: O=C1c2ccc(-n3cnc4ccccc43)cc2CCN1CCN1CCCC1
Ki (Histamine H3 receptor [1]): 174 nM
Ki (Histamine H3 receptor [2]): 0.8 nM

SMILES: O=C(c1ccc(-c2ccc3c(c2)CCN(CCN2CCCC2)C3=O)c(F)c1)N1CCCC1
Ki (Histamine H3 receptor [2]): 3.2 nM
IC50 [9]: 11300 nM

SMILES: O=C1c2ccc(-c3cccc(OC(F)(F)F)c3)cc2CCN1CCN1CCCC1
Ki (Histamine H3 receptor [1]): 276 nM
Ki (Histamine H3 receptor [2]): 28.4 nM

SMILES: CN(C)C(=O)c1ccc(-c2ccc3c(c2)CCN(CCN2CCCC2)C3=O)cc1
inhibition (Rattus norvegicus): Active
Activity (Histamine H3 receptor [10]): Dose-dependent effect
inhibition (Histamine H3 receptor [11]): 65%

SMILES: O=C(NC1CCC1)c1ccc(-c2ccc3c(c2)CCN(CCN2CCCC2)C3=O)cc1
Ki (Histamine H3 receptor [2]): 2.1 nM
IC50 [9]: 2500 nM

SMILES: O=C1c2ccc(-c3cccc(C(F)(F)F)c3)cc2CCN1CCN1CCCC1
Ki (Histamine H3 receptor [1]): 182 nM
Ki (Histamine H3 receptor [2]): 6.4 nM

SMILES: CNC(=O)c1ccc(-c2ccc3c(c2)CCN(CCN2CCCC2)C3=O)c(F)c1
Ki (Histamine H3 receptor [2]): 1.7 nM

SMILES: O=C(c1ccc(-c2ccc3c(c2)CCN(CCN2CCCC2)C3=O)cc1)N1CCCC1
Ki (Histamine H3 receptor [2]): 2.4 nM

SMILES: O=C1c2ccc(-c3ccc(F)c(F)c3)cc2CCN1CCN1CCCC1
Ki (Histamine H3 receptor [1]): 82 nM
Ki (Histamine H3 receptor [2]): 7.7 nM

Now from value to compound, other results behind:

Ki (Histamine H2 receptor): > 10000 nM
Ki [3]: > 10000 nM
Ki (D(2) dopamine receptor): > 10000 nM
Ki (Histamine H3 receptor [2]): 0.2 nM
Ki [4]: > 3000 nM
Ki [5]: > 10000 nM
Ki [6]: 12200 nM
Ki (Histamine H1 receptor): 8750 nM
Ki [7]: > 10000 nM
Ki [8]: 810 nM
SMILES: C[C@@H]1CCCN1CCN1CCc2cc(-c3ccc(C(=O)N4CCCC4)cc3)ccc2C1=O

Ki (Histamine H3 receptor [2]): 1 nM
SMILES: CNC(=O)c1ccc(-c2ccc3c(c2)CCN(CCN2CCC[C@H]2C)C3=O)cc1
IC50 [9]: 17000 nM

Ki (Histamine H3 receptor [2]): 21.7 nM
SMILES: C[C@@H]1CCCN1CCN1CCc2c(cccc2-c2ccc(C#N)cc2)C1=O
inhibition at 10 µM (hERG (KCNH2)): 96%

Ki (Histamine H3 receptor [1]): 153 nM
Ki (Histamine H3 receptor [2]): 18 nM
SMILES: N#Cc1ccc(-c2ccc3c(c2)CCN(CCCN2CCCCC2)C3=O)cc1

Ki (Histamine H3 receptor [2]): 1.9 nM
SMILES: CC(C)NC(=O)c1ccc(-c2ccc3c(c2)CCN(CCN2CCCC2)C3=O)cc1

Ki (Histamine H2 receptor): > 10000 nM
Ki [3]: > 10000 nM
Ki (D(2) dopamine receptor): > 10000 nM
Ki (Histamine H3 receptor [2]): 1 nM
Ki [4]: > 3000 nM
Ki [5]: > 10000 nM
Ki [6]: 10100 nM
Ki (Histamine H1 receptor): 7230 nM
Ki [7]: > 10000 nM
Ki [8]: 300 nM
SMILES: CCNC(=O)c1ccc(-c2ccc3c(c2)CCN(CCN2CCC[C@H]2C)C3=O)cc1
IC50 [9]: 7400 nM

Ki (Histamine H2 receptor): > 10000 nM
Ki [3]: > 10000 nM
Ki (D(2) dopamine receptor): > 10000 nM
Ki (Histamine H3 receptor [2]): 1.7 nM
Ki [4]: > 3000 nM
Ki [5]: > 10000 nM
Ki [6]: 9040 nM
Ki (Histamine H1 receptor): 7010 nM
Ki [7]: > 10000 nM
Ki [8]: 390 nM
SMILES: C[C@H]1CCCN1C(=O)c1ccc(-c2ccc3c(c2)CCN(CCN2CCCC2)C3=O)cc1
IC50 [9]: 12000 nM

Ki (Histamine H2 receptor): > 10000 nM
Ki [3]: > 10000 nM
Ki (D(2) dopamine receptor): > 10000 nM
Ki (Histamine H3 receptor [2]): 1.7 nM
Ki [4]: > 3000 nM
Ki [5]: > 10000 nM
Ki [6]: 9720 nM
Ki (Histamine H1 receptor): > 10000 nM
Ki [7]: > 10000 nM
Ki [8]: 320 nM
SMILES: C[C@@H]1CCCN1C(=O)c1ccc(-c2ccc3c(c2)CCN(CCN2CCCC2)C3=O)cc1
IC50 [9]: 10500 nM

Ki (Histamine H3 receptor [2]): 1.2 nM
SMILES: C[C@@H]1CCCN1CCN1CCc2cc(Oc3ccc(C#N)cn3)ccc2C1=O
inhibition at 10 µM (hERG (KCNH2)): 89%

Ki (Histamine H3 receptor [2]): 0.6 nM
SMILES: C[C@@H]1CCCN1CCN1CCc2cc(Oc3ccc(C#N)cc3)ccc2C1=O
inhibition at 10 µM (hERG (KCNH2)): 95%

Ki (Histamine H3 receptor [1]): 110 nM
Ki (Histamine H3 receptor [2]): 12.7 nM
SMILES: C[C@H]1CCCN1CCN1CCc2cc(-c3ccc(F)cc3)ccc2C1=O

Ki (Histamine H3 receptor [1]): 5.8 nM
SMILES: C[C@@H]1CCCN1CCN1CCc2cc(-c3ccc(C#N)cc3)ccc2C1=O
IC50 [9]: 140 nM

Ki (Histamine H3 receptor [2]): 1.2 nM
SMILES: CCNC(=O)c1ccc(-c2ccc3c(c2)CCN(CCN2CCCC2)C3=O)cc1

Reference: ChEMBL document CHEMBL2029265, “2-(Pyrrolidin-1-yl)ethyl-3,4-dihydroisoquinolin-1(2H)-one derivatives as potent and selective histamine-3 receptor antagonists” (J Med Chem, 2012)
